A short description of data set [1]: Lipophilicity, logD of compound. The format is physicochemical. The following applies: octanol/water.
The nature of data set [2]: Drug level in mouse plasma at 40 mg/kg, po administered as single dose measured after 8 hrs. The data set is classed as ADME, organism-based. The procedure, abridged:
(§1)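 Plasma was taken from Colo205 tumour-bearing female nude mice sacrificed 1 or 8 h after a single 40 mg/kg oral dose. Drug concentrations were measured in µM.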

Data set [3] is described as follows: Drug level in mouse plasma at 40 mg/kg, po administered as single dose measured after 1 hr. The data set is classed as ADME, organism-based. The procedure, abridged: as §1
Data set [4] is described as follows: Half life in guinea pig. The format is ADME, Cavia porcellus. As to conditions: in vivo.
A short description of data set [5]: Oral bioavailability in rat. The format is ADME, organism-based. The following applies: in vivo.
A short description of data set [6]: Half life in dog. The data set is classed as ADME, Canis lupus familiaris. The following applies: in vivo.
Data set [7] is described as follows: Volume of distribution at steady state in rat. The data set is classed as ADME. The following applies: in vivo, read-out: Vdss.
The nature of data set [8]: Volume of distribution at steady state in mouse. The data set is classed as ADME, organism-based. The following applies: in vivo, read-out: Vdss.
The nature of data set [9]: Clearance in guinea pig. The format is ADME, Cavia porcellus. As to conditions: in vivo.
The nature of data set [10]: Half life in mouse. The data set is classed as ADME, organism-based. The following applies: in vivo.
The nature of data set [11]: Clearance in dog. The data set is classed as ADME, Canis lupus familiaris. As to conditions: in vivo.
Data set [12] in a line: Oral bioavailability in dog. The format is ADME, organism-based, Canis lupus familiaris. As to conditions: in vivo.
Data set [13] in a line: Metabolic stability in mouse hepatocytes assessed as intrinsic clearance measured per million cells. The following applies: read-out: CLH. The format is ADME, cell-based, Hepatocyte.
Data set [14] can be described thus: Metabolic stability in rat hepatocytes assessed as intrinsic clearance measured per million cells. The format is ADME, cell-based, Hepatocyte. As to conditions: read-out: CLH.
Data set [15] can be described thus: Volume of distribution at steady state in guinea pig. The format is ADME, Cavia porcellus. The following applies: in vivo, read-out: Vdss.
Data set [16] is described as follows: Metabolic stability in dog hepatocytes assessed as intrinsic clearance measured per million cells. The format is ADME, cell-based, Canis lupus familiaris, Hepatocyte. The following applies: read-out: CLH.
In the next data set the test system is MDR1. Briefly: Apparent permeability in LLC-PK1 cells expressing MDR1. The following applies: pig. The format is ADME, cell-based, Sus scrofa. The procedure, abridged:
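The cells were MDR1-LLC PK1, a line engineered to express the P-gp efflux pump. Permeability was taken as apical-to-basolateral Papp (10⁻⁶ cm/s), and the efflux ratio was also derived.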

Data set [17] in a line: Clearance in mouse. The format is ADME, organism-based. As to conditions: in vivo.
Data set [18] in a line: Metabolic stability in human hepatocytes assessed as intrinsic clearance measured per million cells. The format is ADME, cell-based, Hepatocyte. As to conditions: read-out: CLH.
Data set [19] is described as follows: Oral bioavailability in mouse. The data set is classed as ADME, organism-based. The following applies: in vivo.
Data set [20] can be described thus: Clearance in rat. The format is ADME. The following applies: in vivo.
Data set [21] is described as follows: Half life in rat. The following applies: in vivo. The format is ADME.
Data set [22] is described as follows: Volume of distribution at steady state in dog. The data set is classed as ADME, Canis lupus familiaris. As to conditions: in vivo, read-out: Vdss.
Data set [23] in a line: Metabolic stability in human liver microsomes assessed as intrinsic clearance. The format is ADME, Microsome. The following applies: read-out: CLH. Background: Liver microsomes are a subcellular fraction often used to study metabolism.
A short description of data set [24]: Metabolic stability in rat liver microsomes assessed as intrinsic clearance. The following applies: read-out: CLH. The data set is classed as ADME, Microsome.

Bounds are passed on as bounds.

Consider `Cc1ccc(-c2c[nH]cn2)cc1NC(=O)c1ccc(OCc2ccccn2)cc1`, for which the logD (commonly the decadic logarithm of the distribution of all forms, ionised or not, between an organic phase and buffer at a given pH) in data set [1] is 2.8.
For the compound `Cc1ccc(-c2nccn2C)cc1NC(=O)c1ccc(OCc2ccccn2)cc1`, the logD in [1] worked out at 2.8.
Compound `Cc1ccc(-c2ncc[nH]2)cc1NC(=O)c1ccc(OCc2ccccn2)cc1` returned a logD in data set [1] of 3. In data set [2], the concentration at 8 h was determined as 7.5 µM.
With `Cc1ccc(-c2cn(C)cn2)cc1NC(=O)c1ccc(OCc2ccccn2)cc1`, the logD in data set [1] was determined as 2.5. This compound also showed a concentration at 8 h in data set [2] of 16 µM. The same compound yielded a concentration at 1 h in [3] of 63 µM.
In turn, `Cc1nc(-c2ccc(C)c(NC(=O)c3ccc(OCc4ccccn4)cc3)c2)c[nH]1` showed a logD in data set [1] of 3.
Compound `Cc1ccc(-c2[nH]cnc2C)cc1NC(=O)c1ccc(OCc2ccccn2)cc1` yielded a pH-dependent lipophilicity (logD) in [1] of 2.9.
On the same count and under the same terms, with `Cc1ccc(-c2cn(C)c(C)n2)cc1NC(=O)c1ccc(OCc2ccccn2)cc1` the figure was 2.7.
Consider `Cc1cc(C)c(-c2ncc[nH]2)cc1NC(=O)c1ccc(OCc2ccccn2)cc1`, for which the half-life – broadly, the time needed for the level to fall by half in the phase considered – in [4] is 1.5 h; in [6], 3.3 h; in [10] it was 0.7 h; in [21] it was 1.1 h. Besides, the bioavailability (as a rule, the share of a dose that reaches the circulation, judged against a reference dose that is usually intravenous) in data set [5] was 100%; in [12], 100%; in data set [19], 75%. For the same compound, the Vd in data set [7] was 1.2 L/kg; in data set [8], 1.6 L/kg; in data set [15] it was 1.8 L/kg; in [22] it was 0.9 L/kg. Moreover, the clearance (usually the rate of elimination divided by the concentration) in data set [9] came to 18 mL/min/kg; in [11], 4 mL/min/kg; in data set [17], 31 mL/min/kg; in [20] it was 24 mL/min/kg. Further, the hepatocyte CLint in [13] was 6.6 µL/min/1e6 cells; in data set [14], 18 µL/min/1e6 cells; in data set [16], 1.4 µL/min/1e6 cells; in [18] it was 9 µL/min/1e6 cells. Moreover, the logD in data set [1] was determined as 3.1. Further, the Papp (usually a coefficient for how fast a substance crosses the barrier) in the data set with MDR1 was determined as 7.5 ×10⁻⁶ cm/s. Further, the concentration at 8 h in [2] is 1.9 µM. The compound also registered a concentration at 1 h in data set [3] of 22.3 µM.
Compound `Cc1cc(F)c(-c2ncc[nH]2)cc1NC(=O)c1ccc(OCc2ccccn2)cc1` registered a pH-dependent lipophilicity (logD) in data set [1] of 3. The hepatocyte CLint in data set [14] is 14 µL/min/1e6 cells. For the same compound, the concentration at 8 h in data set [2] came to 20 µM. Moreover, in data set [3], the concentration at 1 h is 58 µM.
The compound `Cc1cc(Cl)c(-c2cn(C)cn2)cc1NC(=O)c1ccc(OCc2ccccn2)cc1` returned a pH-dependent lipophilicity (logD) in data set [1] of 3.1.
Compound `Cc1cc(Cl)c(-c2cn(C)c(C)n2)cc1NC(=O)c1ccc(OCc2ccccn2)cc1` gave a logD in data set [1] of 3.3.
For the compound `Cc1cc(C)c(-c2nc3ccccc3[nH]2)cc1NC(=O)c1ccc(OCc2ccccn2)cc1`, the microsomal CLint was 30 µL/min/mg in [23] and 21 µL/min/mg in data set [24]. This compound registered a logD in data set [1] of more than 3.5.
As to `Cc1cc(C)c(-c2cn(C)cn2)cc1NC(=O)c1ccc(OCc2ccccn2)cc1`, the half-life is 4.2 h in [4], 1.4 h in data set [6], 0.8 h in [10] and 2.4 h in [21]. Also, the bioavailability came to 90% in data set [5], 32% in data set [12] and 70% in [19]. Moreover, the Vd in data set [7] was found to be 0.2 L/kg; in data set [8], 0.4 L/kg; in data set [15], 0.5 L/kg; in [22], 0.5 L/kg. The clearance in data set [9] came to 1.6 mL/min/kg; in data set [11], 4.7 mL/min/kg; in data set [17], 6.1 mL/min/kg; in [20], 1.7 mL/min/kg. The hepatocyte CLint was less than 1 µL/min/1e6 cells in data set [13], 19 µL/min/1e6 cells in data set [14], 10 µL/min/1e6 cells in data set [16] and 6 µL/min/1e6 cells in data set [18]. The logD in [1] was 3. For the same compound, the Papp in the data set on MDR1 was 16.5 ×10⁻⁶ cm/s. This compound displayed a concentration at 8 h in [2] of 16 µM. This compound also came in with a concentration at 1 h in [3] of 94 µM.
As to `Cc1cc(C)c(-c2cccc(N)n2)cc1NC(=O)c1ccc(OCc2ccccn2)cc1`, the microsomal CLint in [23] was 88 µL/min/mg; in data set [24], 155 µL/min/mg. In data set [1], the log distribution coefficient (logD) was more than 3.
In the case of `Cc1ccc(-c2cnc(C)n2C)cc1NC(=O)c1ccc(OCc2ccccn2)cc1`, the logD in data set [1] was 2.8. In [2], the concentration at 8 h amounted to 0.08 µM. The same compound showed a concentration at 1 h in data set [3] of 1.8 µM.
In the case of `Cc1ccc(-c2ncc[nH]2)c(C)c1NC(=O)c1ccc(OCc2ccccn2)cc1`, the logD in [1] came out at 2.8. This compound displayed a concentration at 8 h in data set [2] of 0.14 µM. For the same compound, in data set [3], the concentration at 1 h was 3.3 µM.
Take `Cc1csc(-c2cc(NC(=O)c3ccc(OCc4ccccn4)cc3)c(C)cc2C)n1`: the microsomal CLint in [23] came to 513 µL/min/mg; in data set [24] it was 147 µL/min/mg. In addition, the logD in [1] is more than 3.
Compound `Cc1cc(C)c(-c2cnc(C)n2C)cc1NC(=O)c1ccc(OCc2ccccn2)cc1` had a log distribution coefficient (logD) in data set [1] of 2.8. In addition, the hepatocyte CLint is 32 µL/min/1e6 cells in data set [14] and 12 µL/min/1e6 cells in [18]. For the same compound, the concentration at 8 h in data set [2] was 0.28 µM. The same compound yielded a concentration at 1 h in data set [3] of 2.9 µM.
`Cc1cc(Cl)c(-c2nccn2C)cc1NC(=O)c1ccc(OCc2ccccn2)cc1`: the logD in data set [1] was determined as 3.2.
`Cc1cc(Cl)c(-c2ncc[nH]2)cc1NC(=O)c1ccc(OCc2ccccn2)cc1` returned a log distribution coefficient (logD) in data set [1] of more than 3.
As for `Cc1cc(C)c(-c2ccc(N)cn2)cc1NC(=O)c1ccc(OCc2ccccn2)cc1`, the microsomal CLint in data set [23] turned out to be 9 µL/min/mg; in data set [24], 32 µL/min/mg. The compound further returned a log distribution coefficient (logD) in data set [1] of 3.2.
As for `Cc1cc(C)c(-c2cccnc2)cc1NC(=O)c1ccc(OCc2ccccn2)cc1`, the microsomal CLint in [23] is 62 µL/min/mg; in [24], 78 µL/min/mg. Moreover, the log distribution coefficient (logD) in [1] is more than 3.
The matching figures for `Cc1cc(C)c(-c2ccccn2)cc1NC(=O)c1ccc(OCc2ccccn2)cc1`: 209 µL/min/mg, 296 µL/min/mg and more than 3.
Turning to `Cc1cc(C)c(-c2ccc(N)nn2)cc1NC(=O)c1ccc(OCc2ccccn2)cc1`, the microsomal CLint is less than 4 µL/min/mg in data set [23] and 8 µL/min/mg in data set [24]. In data set [1], this compound yielded a logD of 2.6. The concentration at 8 h in [2] worked out at 2.7 µM. In [3], this compound gave a concentration at 1 h of 33 µM.
As to `Cc1cc(C)c(-c2c(C)nn(C)c2C)cc1NC(=O)c1ccc(OCc2ccccn2)cc1`, the microsomal CLint in [23] was found to be 122 µL/min/mg; in data set [24], 271 µL/min/mg. This compound also gave a pH-dependent lipophilicity (logD) in data set [1] of more than 3.
Take `Cc1cc(C)c(-c2c[nH]nc2C)cc1NC(=O)c1ccc(OCc2ccccn2)cc1`: the results for the microsomal CLint in data set [23] and in data set [24] were 20 µL/min/mg and 55 µL/min/mg, respectively. Besides, in [1], the logD is more than 3. The compound further displayed a concentration at 8 h in [2] of 0.23 µM. Moreover, the concentration at 1 h in data set [3] stood at 5.5 µM.
As for `CS(=O)(=O)c1ccc(C(=O)Nc2ccc(Cl)c(-c3ccccn3)c2)c(Cl)c1` [VISMODEGIB], the bioavailability in data set [5] was found to be 49%; in [19] it was 33%. Moreover, the half-life was 1 h in [10] and 1.9 h in data set [21]. Besides, the pH-dependent lipophilicity (logD) in data set [1] is 2.8. Further, the values for the hepatocyte CLint in data set [14] and in data set [18] were 16 µL/min/1e6 cells and less than 1 µL/min/1e6 cells, respectively. For the same compound, in data set [2], the concentration at 8 h was 18.8 µM. Moreover, the values for the clearance in [17] and in [20] were 5.6 mL/min/kg and 2 mL/min/kg, respectively. The same compound showed a concentration at 1 h in [3] of 10.3 µM.

For the origin of these results see ChEMBL document CHEMBL4610013, “Heteroarylamide smoothened inhibitors: Discovery of N-[2,4-dimethyl-5-(1-methylimidazol-4-yl)phenyl]-4-(2-pyridylmethoxy)benzamide (AZD8542) and N-[5-(1H-imidazol-2-yl)-2,4-dimethyl-phenyl]-4-(2- pyridylmethoxy)benzamide (AZD7254)” (Bioorg Med Chem, 2020).
